Published values pooled from the literature.
Each line is one published result; the experiments were not run side by side.

O=c1cccccc1SSc1cccccc1=O gave a CC50 of 9.6 µM (HepDES19; cell growth or viability, MTS; 72 h).
CN1CCC(NCc2cccc(-c3ccc(S(=O)(=O)NCc4ccccc4)cc3)c2)CC1 gave a CC50 of 32.3 µM (HEK293; cell growth or viability, MTT; 24 h).
CCS(=O)(=O)Nc1ccc(OCCOCCOCCOCCOc2ccc(NS(=O)(=O)CC)cc2-c2cn(C)c(=O)c3ccccc23)c(-c2cn(C)c(=O)c3ccccc23)c1 has a Papp of 0.13 ×10⁻⁶ cm/s (MDCK-MDR1; Caco-2).
For O=C(Sc1cccccc1=O)c1ccccc1C(F)(F)F, the CC50 was 8.6 µM (HepDES19; cell growth or viability, MTS; 72 h).
CCS(=O)(=O)Nc1cccc(-c2cn(C)c(=O)c3ccccc23)c1 gave a Papp of 15 ×10⁻⁶ cm/s (MDCK-MDR1; Caco-2).
With O=C(Sc1cccccc1=O)c1ccc(C(F)(F)F)cc1 the CC50 was 56.1 µM (HepDES19; cell growth or viability, MTS; 72 h).
For Cc1ccc2c(=O)n(-c3ccc(F)cc3)c(CCN3C(=O)c4cccc(OC(C)C)c4C3=O)nc2c1, the Papp A→B was 30 ×10⁻⁶ cm/s (MDCK-MDR1; Caco-2; 1 µM, 90 min, pH 7.4).
CC1c2cc(c(O)c(O)c2O)C(C)c2cc(c(O)c(O)c2O)C(C)c2cc(c(O)c(O)c2O)C(C)c2cc1c(O)c(O)c2O (stereo not drawn) has a CC50 of 102 µM (HEK293; cell growth or viability, ATP luminescence; 24 h).
COc1ccc2cc3[n+](cc2c1OC)CCc1cc2c(cc1-3)OCO2 has a Papp A→B of 0.39 ×10⁻⁶ cm/s (MDCK-MDR1; Caco-2; 10 µg/mL, 4 h).
CC(C)Cn1c(=O)n(C)c(=O)c2c(-c3cncn3C)n(Cc3cccc4ccccc34)nc21 has a CC50 of > 200 µM (HEK293; cell growth or viability, MTT; 24 h).
COC(=O)c1ccccc1-c1c2ccc(=N)cc-2oc2cc(N)ccc12 has an efflux ratio of 4.92 (MDR1; MDCK-MDR1; 5 µM, 2 h, pH 7.4).
The CC50 of O=C(O)/C=C/C=C/c1cccc(Oc2cc(Cl)cc(Cl)c2)c1 is reported as > 200 µM (HEK293; cell growth or viability, MTT; 24 h).
With CC1c2cc(c(O)cc2O)C(C)c2cc(c(O)cc2O)C(C)c2cc(c(O)cc2O)C(C)c2cc1c(O)cc2O (stereo not drawn) the CC50 was 14.9 µM (HEK293; cell growth or viability, MTT; 24 h).
With Cc1ccc2c(c1C)NC(=O)[C@]21NN=C(c2ccccc2)S1 the CC50 was 100 µM (HEK293; cell growth or viability, MTT; 24 h).
For Cn1cnc2c1c(=O)n(CC(=O)Nc1c(Cl)cccc1Cl)c(=O)n2C, the viability was 56.1% (NCI-H1975; cell growth or viability, MTT; 6.3 µg).
